“Also recorded” adds a separate entry of the source.
How the values were obtained:
PTP1B [1] = molecular target: T1, PTP1B (Homo sapiens, UniProt P18031); experiment: PTP1B inhibitory assay; type: biochemical
T1 sequence (P18031 1-435): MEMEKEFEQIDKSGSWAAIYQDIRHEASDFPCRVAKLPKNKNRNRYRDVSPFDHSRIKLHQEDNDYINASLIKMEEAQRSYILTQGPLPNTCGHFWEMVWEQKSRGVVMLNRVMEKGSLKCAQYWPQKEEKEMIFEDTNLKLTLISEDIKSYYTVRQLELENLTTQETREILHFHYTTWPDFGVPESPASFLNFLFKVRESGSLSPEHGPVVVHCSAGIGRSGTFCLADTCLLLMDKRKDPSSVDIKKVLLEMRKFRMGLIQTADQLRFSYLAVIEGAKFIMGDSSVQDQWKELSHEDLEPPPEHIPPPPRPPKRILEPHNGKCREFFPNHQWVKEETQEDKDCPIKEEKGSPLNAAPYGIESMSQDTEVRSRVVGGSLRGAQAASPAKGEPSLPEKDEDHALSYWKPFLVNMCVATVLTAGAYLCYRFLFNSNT

PTP1B [2] = molecular target: T1, PTP1B; experiment: Enzyme kinetic assay; type: biochemical; conditions: for kinetic mode: Lineweaver–Burk plots; for KIS: inhibition constant for enzyme–substrate complex
Procedure, shortened: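 Human recombinant PTP1B in Tris-HCl pH 7.5 buffer (25 mM Tris, 1 mM EDTA, 2 mM 2-mercaptoethanol, 1 mM dithiothreitol); test compounds dissolved in DMSO. Steady-state rates were taken across varied inhibitor and substrate concentrations and analysed by Lineweaver–Burk and Dixon plots. KI and KIS came from secondary plots of slopes or 1/Vmax intercepts vs inhibitor concentration (eqs 2–4). Reversibility was judged from activity vs enzyme concentration at several inhibitor levels.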

PTP1B [3] = molecular target: T1, PTP1B; experiment: Fluorescence quenching measurement of binding affinity; conditions: for n (number of binding sites) / KSV (Stern–Volmer constant): fluorescence quenching; for KSV (Stern–Volmer constant): 0–25 μM inhibitor
Procedure, shortened: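 Intrinsic fluorescence quenching of human recombinant PTP1B, at the enzyme level of the activity assays, in assay buffer. Test compound was added at 0, 1.6, 3.2, 6.2, 12.5 and 25 μM. Emission spectra were recorded over 300–400 nm with 250 nm excitation and 2 nm slits. KSV was obtained by Stern–Volmer analysis; binding constant KA and number of sites n from eqs 9–10.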

PTP1B [4] = molecular target: T1, PTP1B; experiment: Time-dependent assays and progress curves; type: biochemical
Procedure, shortened: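 PTP1B was preincubated with test compound for 0, 5, 10, 15, 30, 45, 60 or 75 min (0.2 μM), then residual activity was read. Progress curves were recorded at actual substrate concentration across several inhibitor concentrations by absorbance at 405 nm, […] the ~10 min lag. vi, vs, kobs and Ki app were fitted with eqs 5–8. kobs was plotted against inhibitor concentration to give k3 and k4.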

[5] = Ki (inhibition constant), estimated using Dixon plots
[6] = KI, inhibition constant for free enzyme, secondary plots

With `O=c1cc(-c2ccc(O)cc2)oc2cc(O)cc(O)c12` [Compound 8, apigenin] the IC50 (PTP1B [1]) was 5.99 ± 0.5 µM, the Ki (PTP1B [2]; [5]) was 2.9 µM and the kinetic mode (PTP1B [2]) was “competitive”. The Kd (PTP1B [3]) was 769 µM, the “n (number of binding sites)” value (PTP1B [3]) was 1.02 and the “KSV (Stern–Volmer constant)” value (PTP1B [3]) was 0.0056 × 10^5 L·mol^–1.

With `CC1(C)C=Cc2c(cc(O)c3c(=O)cc(-c4ccc(O)cc4)oc23)O1` [Compound 7, atalantoflavone] the IC50 (PTP1B [1]) was 1.19 ± 0.3 µM, the Ki (PTP1B [2]; [5]) was 0.45 µM and the kinetic mode (PTP1B [2]) was “competitive”. The Kd (PTP1B [3]) was 72.5 µM, the “n (number of binding sites)” value (PTP1B [3]) was 0.93 and the “KSV (Stern–Volmer constant)” value (PTP1B [3]) was 0.0569 × 10^5 L·mol^–1.

With `CC1(C)C=Cc2c(cc(O)c3c2O[C@H](c2ccc(O)cc2)[C@@H](O)C3=O)O1` [Compound 5, yukovanol] the IC50 (PTP1B [1]) was 3.07 ± 0.2 µM, the “fold effective vs mother compound” value (PTP1B [1]; pyran compound 5 vs 6) was 9 fold and the Ki (PTP1B [2]; [5]) was 3.46 µM. For the same molecule, the kinetic mode (PTP1B [2]) was “noncompetitive inhibitor”, the Kd (PTP1B [3]) was 1110 µM and the “n (number of binding sites)” value (PTP1B [3]) was 1.20. For the same molecule, the “KSV (Stern–Volmer constant)” value (PTP1B [3]) was 0.0132 × 10^5 L·mol^–1.

For `CC1(C)C=Cc2c(cc(O)c3c2O[C@H](c2ccccc2)[C@@H](O)C3=O)O1` [Compound 1, (2R,3R)-3,5-dihydroxy-8,8-dimethyl-2-phenyl-2,3-dihydro-4H,8H-pyrano[2,3-f]chromen-4-one], the “fold more effective (inhibition activity)” value (PTP1B [1]; trans 1 vs cis 2) was 13 fold, the Ki (PTP1B [2]; [5]) was 0.07 µM and the kinetic mode (PTP1B [2]) was “competitive mode; also recorded: competitive inhibitors”. For the same molecule, the “reversibility of the inhibitor to the enzyme” value (PTP1B [2]; initial velocity plots at different inhibitor concentrations) was “typical reversibility”, the Ki (PTP1B [4]) was 0.0641 µM and the time-dependent inhibition type (PTP1B [4]; preincubation 0–75 min, kobs vs inhibitor concentration linear) was “simple slow-binding inhibitor; also recorded: slow binding mode; also recorded: slow binding characteristics”. The k3 (PTP1B [4]; slow-binding, progress curves) was 0.2262 μM^–1 min^–1, the k4 (PTP1B [4]; slow-binding, progress curves) was 0.0145 min^–1 and the Kd (PTP1B [3]) was 27.8 µM. The “n (number of binding sites)” value (PTP1B [3]) was 1.09 and the “KSV (Stern–Volmer constant)” value (PTP1B [3]) was 0.4375 × 10^5 L·mol^–1.

`CC1(C)C=Cc2c(cc(O)c3c2O[C@H](c2ccccc2)[C@H](O)C3=O)O1` [Compound 2, (2R,3S)-3,5-dihydroxy-8,8-dimethyl-2-phenyl-2,3-dihydro-4H,8H-pyrano[2,3-f]chromen-4-one] was tested, and the IC50 (PTP1B [1]) was 2.24 ± 0.5 µM, the Ki (PTP1B [2]; [5]) was 1.04 µM and the kinetic mode (PTP1B [2]) was “competitive inhibitors”. For the same molecule, the Kd (PTP1B [3]) was 370 µM, the “n (number of binding sites)” value (PTP1B [3]) was 1.16 and the “KSV (Stern–Volmer constant)” value (PTP1B [3]) was 0.0304 × 10^5 L·mol^–1.

For `O=c1cc(-c2ccc(O)cc2O)oc2cc(O)cc(O)c12` [Compound 10, norartocarpetin], the IC50 (PTP1B [1]) was 3.39 ± 0.2 µM, the Ki (PTP1B [2]; [6]) was 2.68 µM and the Ki (PTP1B [2]; [5]) was 2.71 µM. For the same molecule, the kinetic mode (PTP1B [2]) was “mixed-type inhibitions; also recorded: mixed type I”, the KIS (PTP1B [2]; secondary plots) was 5.23 µM and the Kd (PTP1B [3]) was 833 µM. The “n (number of binding sites)” value (PTP1B [3]) was 1.06 and the “KSV (Stern–Volmer constant)” value (PTP1B [3]) was 0.0124 × 10^5 L·mol^–1.

In the case of `O=c1cc(-c2ccc(O)cc2)oc2cc(O[C@@H]3O[C@H](CO)[C@@H](O)[C@H](O)[C@H]3O)cc(O)c12` [Compound 13, apigenin-7-O-β-D-glucopyranoside], the IC50 (PTP1B [1]) is reported as 0.22 ± 0.3 µM, the “fold better inhibition than mother skeleton” value (PTP1B [1]; glycosides 11 vs 6 and 13 vs 8) is reported as 27 fold and the Ki (PTP1B [2]; [6]) is reported as 0.18 µM. The Ki (PTP1B [2]; [5]) was 0.18 µM, the kinetic mode (PTP1B [2]) was “mixed type I” and the KIS (PTP1B [2]; secondary plots) was 0.80 µM. For the same molecule, the Kd (PTP1B [3]) was 22.1 µM, the “n (number of binding sites)” value (PTP1B [3]) was 0.97 and the “KSV (Stern–Volmer constant)” value (PTP1B [3]) was 0.3803 × 10^5 L·mol^–1.

With `O=C1c2c(O)cc(O)cc2O[C@H](c2ccc(O)cc2)[C@H]1O` [Compound 6, dihydrokaempferol] the IC50 (PTP1B [1]) was 35.4 ± 0.7 µM, the Ki (PTP1B [2]; [5]) was 34.7 µM and the kinetic mode (PTP1B [2]) was “noncompetitive”. For the same molecule, the Kd (PTP1B [3]) was 10000 µM, the “n (number of binding sites)” value (PTP1B [3]) was 0.79 and the “KSV (Stern–Volmer constant)” value (PTP1B [3]) was 0.0002 × 10^5 L·mol^–1.

— PMC10905692 (ACS Omega, 2024)
